Source: ChEMBL document CHEMBL5058577, “EUbOPEN Chemogenomics Library 2 (Multiplex)” (2022)

System: U2OS
Test: Multiplex assay against U2OS
Format: toxicity, cell-based
Conditions: human
Method in brief: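 Four dyes were applied at seeding to live cells: Hoechst33342, BioTracker Green Microtubule Cytoskeleton Dye, MitoTracker Red and Annexin V Alexa Fluor 680. Imaging after compound addition used a CQ1 microscope at 37°C and 5% CO2. CellPathfinder machine-learning gating then sorted cells into Hoechst high-intensity objects or normal cells, normal cells into healthy, pyknosed or fragmented nuclei, and pyknosed cells into mitotic or apoptotic, with tubulin, mitochondrial-mass and membrane-permeability phenotypes given as per cents of healthy-nucleus cells.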

[1] = 12 h, 1 µM, compound concentration 1 uM, replicate 1
[2] = 12 h, 1 µM, compound concentration 1 uM, replicate 2
[3] = 12 h, 10 µM, compound concentration 10 uM, replicate 1
[4] = 12 h, 10 µM, compound concentration 10 uM, replicate 2
[5] = 24 h, 1 µM, compound concentration 1 uM, replicate 1
[6] = 24 h, 1 µM, compound concentration 1 uM, replicate 2
[7] = 24 h, 10 µM, compound concentration 10 uM, replicate 1
[8] = 24 h, 10 µM, compound concentration 10 uM, replicate 2
[9] = 48 h, 1 µM, compound concentration 1 uM, replicate 1
[10] = 48 h, 1 µM, compound concentration 1 uM, replicate 2
[11] = 48 h, 10 µM, compound concentration 10 uM, replicate 1
[12] = 48 h, 10 µM, compound concentration 10 uM, replicate 2

For `CCCCC1=NC2(CCCC2)C(=O)N1Cc1ccc(-c2ccccc2-c2nnn[nH]2)cc1` [IRBESARTAN], the “Population Apoptotic (%)” value [1] was 83%, the “Population Fragmented Nuclei (%)” value [1] was 25% and the “Population Healthy Nuclei (%)” value [1] was 66%. For the same compound, the “Population Hoechst High Intensity Objects (%)” value [1] was 2%, the “Population Membrane Permeable-Phenotype (%)” value [1] was 5% and the “Population Mitochondria Different-Phenotype (%)” value [1] was 1%. For the same compound, the “Population Mitotic Cells (%)” value [1] was 16%, the “Population Normal (%)” value [1] was 97% and the “Population Pyknosed Nuclei (%)” value [1] was 7%. The “Population Tubulin-Different-Phenotype (%)” value [1] was 1%, the “Total Cell Count” value [1] was 233 and the “Population Apoptotic (%)” value [2] was 77%. For the same compound, the “Population Fragmented Nuclei (%)” value [2] was 9%, the “Population Healthy Nuclei (%)” value [2] was 82% and the “Population Hoechst High Intensity Objects (%)” value [2] was 0%. The “Population Membrane Permeable-Phenotype (%)” value [2] was 11%, the “Population Mitotic Cells (%)” value [2] was 22% and the “Population Normal (%)” value [2] was 99%. The “Population Tubulin-Different-Phenotype (%)” value [2] was 8%, the “Total Cell Count” value [2] was 124 and the “Population Apoptotic (%)” value [3] was 91%. For the same compound, the “Population Fragmented Nuclei (%)” value [3] was 22%, the “Population Healthy Nuclei (%)” value [3] was 68% and the “Population Hoechst High Intensity Objects (%)” value [3] was 2%. For the same compound, the “Population Membrane Permeable-Phenotype (%)” value [3] was 4%, the “Population Mitochondria Different-Phenotype (%)” value [3] was 3% and the “Population Mitotic Cells (%)” value [3] was 8%. For the same compound, the “Population Normal (%)” value [3] was 97%, the “Population Pyknosed Nuclei (%)” value [3] was 9% and the “Population Tubulin-Different-Phenotype (%)” value [3] was 2%. For the same compound, the “Total Cell Count” value [3] was 254, the “Population Apoptotic (%)” value [4] was 100% and the “Population Fragmented Nuclei (%)” value [4] was 18%. For the same compound, the “Population Healthy Nuclei (%)” value [4] was 74%, the “Population Hoechst High Intensity Objects (%)” value [4] was 0% and the “Population Membrane Permeable-Phenotype (%)” value [4] was 8%. The “Population Mitochondria Different-Phenotype (%)” value [4] was 6%, the “Population Mitotic Cells (%)” value [4] was 0% and the “Population Normal (%)” value [4] was 100%. For the same compound, the “Population Pyknosed Nuclei (%)” value [4] was 8%, the “Population Tubulin-Different-Phenotype (%)” value [4] was 8% and the “Total Cell Count” value [4] was 100. For the same compound, the “Population Apoptotic (%)” value [5] was 70%, the “Population Fragmented Nuclei (%)” value [5] was 23% and the “Population Healthy Nuclei (%)” value [5] was 69%. The “Population Hoechst High Intensity Objects (%)” value [5] was 3%, the “Population Membrane Permeable-Phenotype (%)” value [5] was 6% and the “Population Mitochondria Different-Phenotype (%)” value [5] was 3%. The “Population Mitotic Cells (%)” value [5] was 29%, the “Population Normal (%)” value [5] was 96% and the “Population Pyknosed Nuclei (%)” value [5] was 7%. The “Population Tubulin-Different-Phenotype (%)” value [5] was 3%, the “Total Cell Count” value [5] was 241 and the “Population Apoptotic (%)” value [6] was 66%. The “Population Fragmented Nuclei (%)” value [6] was 12%, the “Population Healthy Nuclei (%)” value [6] was 76% and the “Population Hoechst High Intensity Objects (%)” value [6] was 2%. For the same compound, the “Population Membrane Permeable-Phenotype (%)” value [6] was 9%, the “Population Mitochondria Different-Phenotype (%)” value [6] was 2% and the “Population Mitotic Cells (%)” value [6] was 33%. The “Population Normal (%)” value [6] was 97%, the “Population Pyknosed Nuclei (%)” value [6] was 10% and the “Population Tubulin-Different-Phenotype (%)” value [6] was 4%. For the same compound, the “Total Cell Count” value [6] was 142, the “Population Apoptotic (%)” value [7] was 96% and the “Population Fragmented Nuclei (%)” value [7] was 18%. For the same compound, the “Population Healthy Nuclei (%)” value [7] was 73%, the “Population Hoechst High Intensity Objects (%)” value [7] was 2% and the “Population Membrane Permeable-Phenotype (%)” value [7] was 6%. For the same compound, the “Population Mitochondria Different-Phenotype (%)” value [7] was 3%, the “Population Mitotic Cells (%)” value [7] was 4% and the “Population Normal (%)” value [7] was 97%. For the same compound, the “Population Pyknosed Nuclei (%)” value [7] was 8%, the “Population Tubulin-Different-Phenotype (%)” value [7] was 4% and the “Total Cell Count” value [7] was 301. The “Population Apoptotic (%)” value [8] was 91%, the “Population Healthy Nuclei (%)” value [8] was 72% and the “Population Hoechst High Intensity Objects (%)” value [8] was 0%. The “Population Membrane Permeable-Phenotype (%)” value [8] was 7%, the “Population Mitotic Cells (%)” value [8] was 8% and the “Population Normal (%)” value [8] was 99%. For the same compound, the “Population Tubulin-Different-Phenotype (%)” value [8] was 3%, the “Total Cell Count” value [8] was 135 and the “Population Apoptotic (%)” value [9] was 97%. The “Population Fragmented Nuclei (%)” value [9] was 18%, the “Population Healthy Nuclei (%)” value [9] was 71% and the “Population Hoechst High Intensity Objects (%)” value [9] was 2%. The “Population Membrane Permeable-Phenotype (%)” value [9] was 5%, the “Population Mitochondria Different-Phenotype (%)” value [9] was 2% and the “Population Mitotic Cells (%)” value [9] was 2%. For the same compound, the “Population Normal (%)” value [9] was 97%, the “Population Pyknosed Nuclei (%)” value [9] was 10% and the “Population Tubulin-Different-Phenotype (%)” value [9] was 2%. The “Total Cell Count” value [9] was 357, the “Population Apoptotic (%)” value [10] was 94% and the “Population Fragmented Nuclei (%)” value [10] was 14%. The “Population Healthy Nuclei (%)” value [10] was 76%, the “Population Hoechst High Intensity Objects (%)” value [10] was 4% and the “Population Membrane Permeable-Phenotype (%)” value [10] was 6%. For the same compound, the “Population Mitochondria Different-Phenotype (%)” value [10] was 1%, the “Population Mitotic Cells (%)” value [10] was 5% and the “Population Normal (%)” value [10] was 95%. The “Population Pyknosed Nuclei (%)” value [10] was 9%, the “Total Cell Count” value [10] was 198 and the “Population Apoptotic (%)” value [11] was 89%. The “Population Fragmented Nuclei (%)” value [11] was 14%, the “Population Healthy Nuclei (%)” value [11] was 75% and the “Population Hoechst High Intensity Objects (%)” value [11] was 3%. The “Population Membrane Permeable-Phenotype (%)” value [11] was 7%, the “Population Mitochondria Different-Phenotype (%)” value [11] was 3% and the “Population Mitotic Cells (%)” value [11] was 10%. For the same compound, the “Population Normal (%)” value [11] was 96%, the “Population Pyknosed Nuclei (%)” value [11] was 9% and the “Population Tubulin-Different-Phenotype (%)” value [11] was 3%. For the same compound, the “Total Cell Count” value [11] was 419, the “Population Apoptotic (%)” value [12] was 94% and the “Population Fragmented Nuclei (%)” value [12] was 16%. The “Population Healthy Nuclei (%)” value [12] was 72%, the “Population Hoechst High Intensity Objects (%)” value [12] was 4% and the “Population Membrane Permeable-Phenotype (%)” value [12] was 9%. The “Population Mitochondria Different-Phenotype (%)” value [12] was 7%, the “Population Mitotic Cells (%)” value [12] was 5% and the “Population Normal (%)” value [12] was 95%. The “Population Pyknosed Nuclei (%)” value [12] was 10%, the “Population Tubulin-Different-Phenotype (%)” value [12] was 7% and the “Total Cell Count” value [12] was 175.
